Here are results for eleven molecules from ChEMBL document CHEMBL4002582, “Bioactive Terpenoids from Salvia plebeia: Structures, NO Inhibitory Activities, and Interactions with iNOS” (J Nat Prod, 2016).

Each structure is given as a SMILES string. Bounds are passed on as bounds.

Data set [1] has as its system BV-2. Kind of data set: Antiinflammatory activity in mouse BV2 cells assessed as inhibition of LPS-induced nitric oxide production incubated for 24 hrs by Griess assay. Format: functional, cell-based. To be noted: BV-2, 24 h. The method in brief:
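NO output from murine microglial BV-2 cells was stimulated with lipopolysaccharide. IC50 values were derived from the inhibition of LPS-induced NO generation, and results come from three experiments. 2-Methyl-2-thiopseudourea sulfate (SMT) was the positive control.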
A general note: Griess reagent forms a coloured azo dye with nitrite.

The subject of data set [2] is BV-2. Kind of data set: Cytotoxicity against mouse BV2 cells assessed as effect on cell survival by MTT assay. Format: cell-based. On the technique in general: Tetrazolium dyes change colour on reduction, which living cells bring about.

As for `CC(C)C1=CC[C@@]2(C)[C@H](O)CC[C@](C)(O)[C@@H]2C1` [OPLODIOL], the IC50 with BV-2 [1] was 63.5 µM. The Activity entry with BV-2 [2] is “Non-Toxic”.
As for `CC(C)C1=C[C@@]23CC[C@H]4C(C)(C)C[C@H](O)C[C@]4(CO2)C3=C(O)C1=O`, in the data set on BV-2 [1], the concentration for half-maximal inhibition (IC50) was 14.8 µM. The Activity result in the data set with BV-2 [2] is on record as “Non-Toxic”.
Taken in the same sequence, the figures for `CC(C)c1cc2c(c(O)c1O)C[C@@]1(O)CCCC(C)(C)[C@@H]1CC2` were 10.6 µM and “Non-Toxic”.
With `CC(=O)O[C@H]1CC(C)(C)[C@@H]2C[C@@H]3OC[C@@]2(C1)c1c3cc(C(C)C)c(O)c1O`, in the data set with BV-2 [1], the IC50 is greater than 30 µM. Further, the Activity result with BV-2 [2] is “Non-Toxic”.
For `CC(=O)[C@H]1CC[C@@H]2[C@@H]1[C@H](C(C)C)CC[C@@]2(C)O`, the IC50 with BV-2 [1] was 38.9 µM. The Activity entry in the data set with BV-2 [2] is reported as “Non-Toxic”.
Taken in the same sequence, the figures for `CO[C@H]1O[C@H]2CC[C@@]13c1c(cc(C(C)C)c(O)c1O)CC[C@H]3C2(C)C` were greater than 30 µM and “Non-Toxic”.
Taken in the same sequence, the figures for `CC(=O)O[C@H]1CC(C)(C)C2=C(O)C(=O)c3cc(C(C)C)c(O)c(O)c3[C@@]2(C)C1` were 26.5 µM and “Non-Toxic”.
Regarding `CSC(=N)N`, the 50% inhibitory concentration (IC50) with BV-2 [1] came out at 2.9 µM.
Take `CC1=CC[C@@H]2[C@@H]3C[C@H]1[C@@]2(C)[C@@H](O)C[C@@H]3C(C)C`: the IC50 in the data set with BV-2 [1] was 92.9 µM. Further, in the data set on BV-2 [2], the Activity entry is on record as “Non-Toxic”.
Taken in the same sequence, the figures for `CC(=O)O[C@H]1CC(C)(C)[C@@H]2CC[C@@]34C=C(C(C)C)C(=O)C(O)=C3[C@@]2(CO4)C1` were 5.7 µM and “Non-Toxic”.
In the case of `CC(=O)OC[C@@]1(O)CC[C@@H]2[C@H]([C@H]3[C@H]1CC[C@]3(C)O)C2(C)C`, the IC50 with BV-2 [1] worked out at 47.6 µM. Further, the Activity entry with BV-2 [2] is reported as “Non-Toxic”.

The IC50 is the concentration at which inhibition is half-maximal.
